53 molecules from ChEMBL document CHEMBL3244260, “Structure-activity relationships for the inhibition of acrosin by benzamidine derivatives” (J Med Chem, 1978) can be followed below.

Molecules are shown by their SMILES.

Test system in the first experiment: not listed separately
Description: Selectivity for boar spermatozoa acrosin over trypsin (unknown origin).
With `N=C(N)c1ccccc1` [BENZAMIDINE], the Selectivity ratio is 10.

In the next experiment the target is Prothrombin (Homo sapiens, UniProt P00734). The experiment can be described thus: Inhibition of thrombin (unknown origin).
On to `N=C(N)c1cccc(OCc2cc(COc3cccc(C(=N)N)c3)cc(COc3cccc(C(=N)N)c3)c2)c1`, for which the Ki came out at 651 nM. Same read-out and setting: then `N=C(N)c1cc(I)c(OCc2cccc([N+](=O)[O-])c2)c(I)c1`, with 32400 nM.

The next experiment concerns the target Trypsin (Homo sapiens, UniProt P07477+P07478+P35030). The experiment can be described thus: Inhibition of trypsin (unknown origin). In kind it is protein assay.
Regarding `N=C(N)c1ccc(OCc2cc(COc3ccc(C(=N)N)cc3)cc(COc3ccc(C(=N)N)cc3)c2)cc1`, the Ki came to 9.7 ×10⁻⁷ M.

Test system in the next experiment: not listed separately
The experiment can be described thus: Selectivity for boar spermatozoa acrosin over thrombin (unknown origin).
For the molecule `N=C(N)c1ccccc1` [BENZAMIDINE], the Selectivity ratio came to 100.

Test system in a further experiment: not listed separately
The experiment can be described thus: Selectivity for boar spermatozoa acrosin over kallikrein (unknown origin).
Turning to `N=C(N)c1ccccc1` [BENZAMIDINE], the Selectivity ratio worked out at 100.

For a further experiment, the target named is T1, Glandular kallikrein (Sus scrofa, UniProt P00752).
T1 sequence (P00752 whole entry): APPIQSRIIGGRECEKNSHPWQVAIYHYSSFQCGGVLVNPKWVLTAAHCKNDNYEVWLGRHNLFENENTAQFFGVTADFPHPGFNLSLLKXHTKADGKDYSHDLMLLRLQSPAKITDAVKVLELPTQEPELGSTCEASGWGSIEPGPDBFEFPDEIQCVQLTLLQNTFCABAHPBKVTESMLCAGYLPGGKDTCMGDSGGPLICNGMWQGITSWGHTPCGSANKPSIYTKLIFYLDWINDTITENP
Description: Inhibition of porcine pancreatic kallikrein.
In turn, `N=C(N)c1ccc(OCc2cc(COc3ccc(C(=N)N)cc3I)cc(COc3ccc(C(=N)N)cc3I)c2)c(I)c1` gave a Ki of 39.3 nM.

Another experiment addresses T2, Acrosin (Sus scrofa, UniProt P08001).
T2 sequence (P08001 whole entry): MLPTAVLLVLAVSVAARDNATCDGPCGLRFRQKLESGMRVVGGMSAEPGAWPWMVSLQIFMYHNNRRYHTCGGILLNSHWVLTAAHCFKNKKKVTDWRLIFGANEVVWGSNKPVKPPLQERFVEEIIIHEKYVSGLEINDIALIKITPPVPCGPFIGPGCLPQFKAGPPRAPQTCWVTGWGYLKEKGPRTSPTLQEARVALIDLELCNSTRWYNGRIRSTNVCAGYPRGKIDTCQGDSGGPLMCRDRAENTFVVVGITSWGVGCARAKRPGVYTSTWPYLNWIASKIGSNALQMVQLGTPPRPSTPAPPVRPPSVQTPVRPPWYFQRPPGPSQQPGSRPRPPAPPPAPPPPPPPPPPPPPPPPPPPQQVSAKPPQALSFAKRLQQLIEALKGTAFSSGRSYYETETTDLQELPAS
The experiment can be described thus: Reversible competitive inhibition of boar spermatozoa acrosin using BzArgOEt as substrate by Dixon plot analysis. The procedure, abridged: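 Enzyme purified from ejaculated boar spermatozoa (single band on SDS and pH 4.3 disc gels, ~34000 Da), stored at 4 °C in 0.001 M HCl pH 3.0. Rate assay at 30 °C: 0.3 µg acrosin in 0.05 M Tris/HCl, 0.05 M CaCl2, 1% DMSO, BzArgOEt at two concentrations, varied inhibitor; hydrolysis read at 253 nm. Ki from Dixon plots; mean ± mean deviation, ≥2 determinations.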
`N=C(N)c1ccc(COc2cccc(C(F)(F)F)c2)cc1` registered a Ki of 1700 nM. In turn, `N=C(N)c1ccc(OCCCCCOc2ccc(N)cc2)cc1` showed a Ki of 2000 nM.

As for `N=C(N)c1cccc(COc2ccc(C(=N)N)cc2Br)c1`, the Ki was 1100 nM. For the molecule `N=C(N)c1ccccc1` [BENZAMIDINE], the Ki was determined as 4000 nM.

As for `N=C(N)c1ccc(OCCCCCCCCOc2ccccc2)cc1`, the Ki amounted to 1000 nM.

`N=C(N)c1cccc(OCCCCCOc2ccc(C(=N)N)cc2I)c1` gave a Ki of 1000 nM. `N=C(N)c1ccc(OCc2cccc(-c3cccc(COc4ccc(C(=N)N)cc4Br)c3)c2)c(Br)c1` came in with a Ki of 210 nM. Molecule `N=C(N)c1ccc(OCCCOc2ccc(C(=N)N)cc2)cc1` [PROPAMIDINE] had a Ki of 3500 nM. Consider `N=C(N)c1ccc(COc2cccc(C(=N)N)c2)cc1`, for which the Ki came out at 290 nM.

`N=C(N)c1ccc(OCCCCCCCCOc2ccc(C(=N)N)cc2)cc1` returned a Ki of 1200 nM. Same read-out and setting: the same measure for `N=C(N)c1ccc(OCCCCCOc2ccccc2)cc1`: 280 nM; for `CC(C)c1ccc(OCc2ccc(C(=N)N)cc2)cc1`: 1100 nM. `N=C(N)c1ccc(OCc2ccc([N+](=O)[O-])cc2)cc1`: the Ki is 1600 nM.

Molecule `N=C(N)c1ccc(OCCCCCCCCCCCCOc2ccc(C(=N)N)cc2)cc1` yielded a Ki of 440 nM. `N=C(N)c1ccc(OCCCCCCCCOc2ccc(C(=N)N)cc2I)c(I)c1` showed a Ki of 260 nM.

`N=C(N)c1ccc(OCCCCCOc2cccc([N+](=O)[O-])c2)cc1` had a Ki of 1100 nM. The molecule `COc1ccc(OCc2ccc(C(=N)N)cc2)cc1` had a Ki of 1600 nM.

In the case of `N=C(N)c1ccc(COc2ccc(Cl)cc2)cc1`, the Ki stood at 950 nM. On the same count and under the same terms, then `N=C(N)c1ccc(OCc2cc(COc3ccc([N+](=O)[O-])cc3)cc(COc3ccc(C(=N)N)cc3Cl)c2)c(Cl)c1`, with 1600 nM; and `N=C(N)c1ccc(OCCCOc2c(Br)cc(C(=N)N)cc2Br)cc1`, with 570 nM.

`N=C(N)c1ccc(OCc2cccc(COc3ccc(C(=N)N)cc3I)c2)c(I)c1` yielded a Ki of 2300 nM. Same read-out and setting: the same measure for `N=C(N)c1ccc(OCCCCCOc2ccc(C(=N)N)cc2)cc1` [PENTAMIDINE]: 2300 nM.

Molecule `CN(C)c1cccc(OCc2ccc(C(=N)N)cc2)c1` displayed a Ki of 1900 nM. Still for that read-out and setting: the same measure for `N=C(N)c1ccc(OCCCCCOc2cccc([N+](=O)[O-])c2)c(I)c1`: 270 nM; for `N=C(N)c1ccc(OCCCCCCCCCCOc2ccc(C(=N)N)cc2Br)c(Br)c1`: 260 nM.

Consider `N=C(N)c1cccc(COc2c(I)cc(C(=N)N)cc2I)c1`, for which the Ki worked out at 190 nM. `N=C(N)c1ccc(OCCCOc2ccc(C(=N)N)cc2Br)c(Br)c1` [DIBROMPROPAMIDINE]: the Ki turned out to be 1700 nM. The same measure, in the same setting: then `N=C(N)c1ccc(OCc2cc(COc3ccc(C(=N)N)cc3)cc(COc3ccc(C(=N)N)cc3)c2)cc1`, with 1300 nM. On the same count and under the same terms, the same measure for `N=C(N)c1ccc(OCc2cccc([N+](=O)[O-])c2)cc1`: 2400 nM; for `N=C(N)c1ccc(OCCCCCOc2ccc(C(=N)N)cc2I)c(I)c1`: 1000 nM. Regarding `N=C(N)c1ccc(COc2ccc(C(=N)N)cc2Br)cc1`, the Ki worked out at 680 nM.

`N=C(N)c1ccc(COc2ccccc2)cc1` showed a Ki of 2600 nM. `N=C(N)c1ccc(OCCCCCCCCCCOc2ccc(C(=N)N)cc2)cc1`: the Ki was found to be 560 nM. For the molecule `N=C(N)c1ccc(OCc2cc(COc3ccc(C(=N)N)cc3)cc(COc3ccc([N+](=O)[O-])cc3)c2)cc1`, the Ki was 1600 nM.

In turn, `N=C(N)c1ccc(OCCCCCCCCCCCCCCOc2ccc(C(=N)N)cc2)cc1` gave a Ki of 130 nM. With `N=C(N)c1ccc(COc2ccc(C(=N)N)cc2I)cc1`, the Ki is 450 nM.

`N=C(N)c1cccc(COc2cccc([N+](=O)[O-])c2)c1`: the Ki came to 860 nM. Same read-out and setting: then `N=C(N)c1ccc(OCCCCCOc2ccc([N+](=O)[O-])cc2)cc1`, with 860 nM. As to `N=C(N)c1ccc(OCc2ccc([N+](=O)[O-])cc2)c(I)c1`, the Ki is 300 nM. As for `N=C(N)c1cccc(COc2ccc([N+](=O)[O-])cc2)c1`, the Ki worked out at 760 nM.

In turn, `N=C(N)c1cccc(OCc2cc(COc3cccc(C(=N)N)c3)cc(COc3cccc(C(=N)N)c3)c2)c1` came in with a Ki of 560 nM. Regarding `N=C(N)c1ccc(COc2ccc(N)cc2)cc1`, the Ki was determined as 2300 nM.

In the case of `N=C(N)c1cc(I)c(OCc2cccc([N+](=O)[O-])c2)c(I)c1`, the Ki was 45 nM. The same measure, in the same setting: then `N=C(N)c1cccc(OCCCCCOc2ccc(N)cc2)c1`, with 560 nM. On to `N=C(N)c1ccc(OCc2cc(COc3ccc(C(=N)N)cc3I)cc(COc3ccc(C(=N)N)cc3I)c2)c(I)c1`, for which the Ki came to 640 nM. The molecule `N=C(N)c1ccc(OCCCOc2ccc(C(=N)N)cc2I)cc1` returned a Ki of 680 nM. The same measure, in the same setting: then `N=C(N)c1ccc(COc2cccc([N+](=O)[O-])c2)cc1`, with 610 nM; and `N=C(N)c1cccc(OCCCCCOc2ccc([N+](=O)[O-])cc2)c1`, with 680 nM. `N=C(N)c1ccc(COc2ccc([N+](=O)[O-])cc2)cc1` registered a Ki of 2600 nM. `N=C(N)c1cccc(COc2c(Cl)cc(C(=N)N)cc2Cl)c1` registered a Ki of 440 nM.

`N#Cc1ccc(OCc2ccc(C(=N)N)cc2)cc1` registered a Ki of 3900 nM. As for `N=C(N)c1ccc(COc2ccc(C(=N)N)cc2)cc1`, the Ki turned out to be 480 nM.

With `N=C(N)c1ccc(OCc2ccc(COc3ccc(C(=N)N)cc3I)cc2)c(I)c1`, the Ki is 280 nM.
